# Hck-Nef inh – inhibitors of human Hck kinase activated by Nef. P08631. Recombinant Hck-YEEI plus Nef, Z-Lyte FRET kinase assay. inhibition, % at 20 µM. 220,000 tested, 0.68% active. AID 463187;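 active = Hck-Nef kinase inhibition above about 50%, limit read from the data; inactive = inhibition below that limit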;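 note: 0% = DMSO with Hck plus Nef and 100% = Hck alone without Nef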
# Target sequence (P08631 whole entry, looked up): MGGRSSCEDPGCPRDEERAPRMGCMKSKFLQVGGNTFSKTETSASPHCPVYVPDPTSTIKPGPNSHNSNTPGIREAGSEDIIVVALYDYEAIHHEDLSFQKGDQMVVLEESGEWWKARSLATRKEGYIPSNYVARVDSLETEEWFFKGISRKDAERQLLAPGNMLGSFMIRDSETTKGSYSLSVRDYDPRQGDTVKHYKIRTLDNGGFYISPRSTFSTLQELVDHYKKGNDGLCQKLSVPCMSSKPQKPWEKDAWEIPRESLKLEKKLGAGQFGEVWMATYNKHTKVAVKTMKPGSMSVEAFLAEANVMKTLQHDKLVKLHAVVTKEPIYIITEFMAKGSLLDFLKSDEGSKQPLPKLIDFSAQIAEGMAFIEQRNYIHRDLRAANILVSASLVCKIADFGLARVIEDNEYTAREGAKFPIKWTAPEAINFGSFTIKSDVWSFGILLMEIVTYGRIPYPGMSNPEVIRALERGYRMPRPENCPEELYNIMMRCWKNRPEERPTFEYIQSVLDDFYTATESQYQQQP
# TNF death inh – blocks TNF-alpha induced death of Jurkat FADD-/- cells. Jurkat FADD-/- TNF necroptosis rescue, ATP luminescence, 24 h; 0 = TNF only, 100 = no-TNF cells. activation (protection from cell death), % at 10 µM. 220,000 tested, 0.068% active;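 active = activation, meaning protection from cell death, of at least 50% relative to plate controls; inactive = activation below 50%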;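 note: necroptosis triggered by 40 ng/mL TNF-alpha added together with compound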
# Autophagy HCS – alters autophagy in cells. AID 463193. MEF GFP-LC3 puncta imaging; test concentration mostly 10 µM. 190,000 tested, 0.98% active. calls only at 10 µM (by protocol);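 active = percentage of spot-positive cells more than 3 SD above its plate mean, without a fluorescence outlier flag or 80% toxicity; inconclusive = no clear call, values can overlap the other calls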;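 note: spot-positive cell cutoff set from DMSO-treated cells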
# zVAD death inh – blocks zVAD induced death of L929 cells | viability rescue, % at 10 µM | AID 1377 | 220,000 tested, 0.38% active | L929 zVAD necroptosis rescue, ATP luminescence, 24 h; with zVAD 60 µM;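 active = activation, scaled between plate controls, above about 75%, limit read from the data; inactive = activation under that limit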;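 note: 0% = zVAD with DMSO and 100% = DMSO alone without zVAD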
# MDM2 E3 inh – inhibitors of human Mdm2 E3 ubiquitin ligase; Q00987; cell-based MDM2 ubiquitination luciferase reporter, 2 h; 0 = plate control, 100 = twice control, blank-subtracted; signal enhancement, % at 5 µM; 210,000 tested, 0.11% active;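 active = signal enhancement of 30% or more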;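 note: luminescence tracks abundance of the self-degrading MDM2-luciferase fusion protein; higher signal means inhibition of MDM2 E3 ligase activity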
#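 Assay system: stable mammalian line carrying autodegrading MDM2–luciferase fusion reporter; amount: 2000 cells seeded into each well; buffer or medium: DMEM; benchmarks: plate control and blank wells; signal: luciferase luminescence; timing: 2 h compound exposure at 37 °C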
# Dynein transport – dynein cargo transport inhibition; 3617.4 mouse cells, GR-EGFP nuclear translocation imaging; test concentration mostly 20 µM; stimulated with dexamethasone, 1 µM; stronger effect = lower value; z-score, hits read low; 220,000 tested, 0.47% active;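 active = plate z-score of nuclear minus cytoplasmic receptor signal below a set negative limit, without overly bright fluorescence or cell loss, cut at about -3.5 in these data, passing the limit was not always enough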;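 note: z-score of nuclear minus cytoplasmic ring GR-EGFP intensity difference per well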
#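 medium = tetracycline-free induction medium containing charcoal-stripped FBS | probe or stimulus = dexamethasone, 1.0 µM final | timing = 48 h induction, then 1 h compound, then 30 min agonist, 37 °C | detection = automated 10x imaging of fixed Hoechst-stained cells | read-out basis = nuclear versus cytoplasmic GR-EGFP signal, averaged per well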
# Dynein confirm – dynein cargo transport inhibition, confirmation. 3617.4 GR-EGFP nuclear translocation imaging, dexamethasone-induced. 1,000 tested, 69% active. shares compounds with Dynein transport. calls only at 20 µM;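 active = inhibition of receptor movement into the nucleus at or above a set limit in both runs, with normal cell brightness and cell count; inconclusive = limit reached in only one run, brightness and count normal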;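 note: dexamethasone at 1 µM final in well for 30 min; nuclear minus cytoplasmic GR-EGFP mean intensity difference in channel 2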
# Active calls of the source: *; i = inactive; u = inconclusive; x = no result given; + = active, no number. Rows were chosen to be rich in hits. Some 2.4% of all compounds tested hit in one or more screens of this group.
SMILES,Hck-Nef inh,TNF death inh,Autophagy HCS,zVAD death inh,MDM2 E3 inh,Dynein transport,Dynein confirm
CCOC(=O)c1c(NC(=S)N2CCCCC2)sc2c1CCN(C(=O)OCC)C2,-4,-1,x,-1,-18,-3.6*,+
COc1ccc(N(C(=O)CCl)C(C(=O)NC2CCCCC2)c2cccnc2)cc1 (configuration not stated),-3,-13,i,4,-15,-5.4*,+
CCCS(=O)(=O)N1CCN(C(=O)c2cccc(OC)c2)CC1,1,0,i,1,-3,1.7,x
O=S1(=O)CCC(NC(=S)SCCOc2ccccc2)C1 (configuration not stated),14,-10,i,-3,-13,-3.9*,+
COc1cc(/C=C2\COC/C(=C\c3ccc(O)c(OC)c3)C2=O)ccc1O,-1,-18,x,55,16,-5.7*,+
O=[N+]([O-])c1cccc(P(=O)(O)c2cccc([N+](=O)[O-])c2)c1,20,2,x,-1,-1,-0.17,x
CC(C)(C)Sc1ccccc1S(=O)(=O)C(C)(C)C,1,1,x,0,-12,0.87,x
Cn1nc(C(C)(C)C)c(NC(=O)c2cccs2)c1C(C)(C)C,7,0,x,-1,1,-0.15,x
Cc1ccc2nc(Nc3ccc4[nH]c(=O)[nH]c4c3)c(-n3nc(C)cc3C)nc2c1,2,-6,i,0,-3,-4.4,i
Cc1ccc(/C=C/C(=O)NCC2COc3ccccc3O2)o1 (configuration not stated),36,-3,i,1,-17,-6.6*,+
Cc1ccc(C(=O)/C=C/c2ccccc2[N+](=O)[O-])cc1,10,-8,i,0,-7,-4.7*,+
O=[N+]([O-])c1ccc2c(c1)N([O-])C1(CCCCC1)[N+]2=O,-18,-8,x,-1,-10,-3.6*,+
Cc1onc(-c2ccccc2)c1-c1nc2cc(Cl)ccc2c(=O)o1,21,-9,x,-1,-4,-3.8*,+
Cn1c(=O)c2c(nc(N3CCOCC3)n2C/C=C/c2ccccc2)n(C)c1=O,5,-1,x,-1,-12,-0.32,x
COc1cccc2sc(NN)nc12,-4,0,i,1,-18,1.9,x
Clc1ccc(-c2csc3ncnc(Cl)c23)cc1,2,-6,i,-1,-14,-4*,+
C#CC(=O)N(c1ccc(OC)cc1OC)C(C(=O)NC1CCCC1)c1cccs1 (configuration not stated),19,-22,i,1,4,-4.4*,+
O=C(O)c1cc([N+](=O)[O-])ccc1NCc1ccccc1,-2,1,i,2,x,-0.42,x
Cc1ccc(OCC(=O)c2ccc(Cl)s2)c([N+](=O)[O-])n1,29,-1,i,0,-2,-3.9*,+
COC(=O)C1=CN(Cc2ccc(OC)cc2)C=C(C(=O)OC)C1c1ccsc1,7,2,i,-2,1,-0.48,x
Cc1cc(C)c2[nH]c(=O)c(CN(CC3CCCO3)S(=O)(=O)c3ccc4c(c3)OCCO4)cc2c1 (configuration not stated),0,-5,i,0,-16,0.9,x
C=CCSC(=C(C#N)C#N)c1cc2c([nH]1)CCCC2,-8,-20,i,-1,-22,-4*,+
O=[N+]([O-])c1c(NCCCO)cc(Sc2nc3ccccc3s2)c2nonc12,-1,-23,i,1,-3,-4.1*,+
CC(C)(C)OC(=O)NCCc1nnc(S(=O)(=O)Cc2ccc(Cl)cc2Cl)o1,-1,-6,i,0,-3,-6.3*,u
O=C(COc1ccc(/C=C\[N+](=O)[O-])cc1)N1CCOCC1,20,-1,i,-1,2,-5*,+
CN(C)S(=O)(=O)c1cc(C(=O)NCc2ccccc2)c(Cl)cc1Cl,-2,0,i,0,-12,-1.1,x
CC(C)CC(=O)NC(=S)Nc1ccc(NC(=O)c2ccco2)cc1,17,2,i,0,7,0.33,x
